Assay results reported in ChEMBL document CHEMBL1157190, “Design, synthesis, and anticonvulsant activity of N-phenylamino derivatives of 3,3-dialkyl-pyrrolidine-2,5-diones and hexahydro-isoindole-1,3-diones” (Bioorg Med Chem, 2008).
Activity calls are given as the source filed them. The rule behind the calls is not given here.

Legend:
Mus musculus [1] = test: Anticonvulsant activity in ip dosed CF1 albino mouse assessed as inhibition of subcutaneous pentylenetetrazole-induced electrical stimulus at 300 mg/kg after 0.5 hr; format: functional, organism-based; design: dose 300 mg/kg
How it was run: (§1)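 Male CF-1 mice injected intraperitoneally at 30, 100 and 300 mg/kg, suspended in 0.5% methylcellulose/water. MES or subcutaneous pentylenetetrazole challenge at 0.5 and 4 h; selected compounds also at 1 or 2 h.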

Mus musculus [2] = test: Neurotoxicity in ip dosed CF1 albino mouse at 300 mg/kg after 0.5 hr by rotarod test; format: toxicity, organism-based; design: dose 300 mg/kg, route intraperitoneal; settings: in vivo
How it was run: (§2)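 CF-1 mice given 30, 100 or 300 mg/kg ip in 0.5% methylcellulose/water, examined at 0.5 and 4 h. Rotorod test: neurotoxicity is the inability to keep equilibrium on the rod for a given time. Value is the minimum dose giving motor impairment; a dash means none at 300 mg/kg.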

Mus musculus [3] = test: Anticonvulsant activity in ip dosed CF1 albino mouse assessed as inhibition of subcutaneous pentylenetetrazole-induced electrical stimulus at 300 mg/kg after 4 hrs; format: functional, organism-based; design: dose 300 mg/kg; how it was run: as §1
Mus musculus [4] = test: Anticonvulsant activity in ip dosed CF1 albino mouse assessed as inhibition of maximal electroshock-induced electrical stimulus at 300 mg/kg after 4 hrs; format: functional, organism-based; design: dose 300 mg/kg; how it was run: as §1
Mus musculus [5] = test: Anticonvulsant activity in ip dosed CF1 albino mouse assessed as inhibition of maximal electroshock-induced electrical stimulus at 300 mg/kg after 0.5 hr; format: functional, organism-based; design: dose 300 mg/kg; how it was run: as §1
Mus musculus [6] = test: Neurotoxicity in ip dosed CF1 albino mouse at 300 mg/kg after 4 hrs by rotarod test; format: toxicity, organism-based; design: dose 300 mg/kg, route intraperitoneal; settings: in vivo; how it was run: as §2
[7] = Lipophilicity, log kw of compound by RP-HPLC; format: physicochemical
How it was run: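 RP-HPLC on a C18 end-capped column at room temperature, with UV detection at 214 nm and uracil as the unretained marker. Capacity factor k = (tr − t0)/t0, from the mean of three measurement sets. log k extrapolated to 100% water (log k = log kw − Sφ) to give log kw.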

Mus musculus [8] = test: Anticonvulsant activity in ip dosed CF1 albino mouse assessed as inhibition of subcutaneous pentylenetetrazole-induced electrical stimulus after 0.5 hr; format: functional; how it was run: as §1
Mus musculus [9] = test: Neurotoxicity in ip dosed CF1 albino mouse after 0.5 hr by rotarod test; format: toxicity, organism-based; settings: in vivo; how it was run: as §2
Mus musculus [10] = test: Anticonvulsant activity in ip dosed CF1 albino mouse assessed as inhibition of maximal electroshock-induced electrical stimulus after 0.5 hr; format: functional; how it was run: as §1
Mus musculus [11] = test: Neurotoxicity in ip dosed CF1 albino mouse after 4 hrs by rotarod test; format: toxicity, organism-based; settings: in vivo; how it was run: as §2
Mus musculus [12] = test: Anticonvulsant activity in ip dosed CF1 albino mouse assessed as inhibition of maximal electroshock-induced electrical stimulus after 4 hrs; format: functional; how it was run: as §1
Rattus norvegicus [13] = test: Anticonvulsant activity in Sprague-Dawley rat assessed as protection against seizure at 30 mg/kg, po after 4 hrs by maximal electroshock test; format: functional
How it was run: (§3)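 Male Sprague–Dawley rats; compound suspended in 0.5% methylcellulose/water and given orally at a fixed 30 mg/kg, four rats per time point. MES test run at 0.25, 0.5, 1, 2 and 4 h after dosing, with motor impairment checked in parallel. Read-out: number of rats of four protected.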

Mus musculus [14] = test: Anticonvulsant activity in ip dosed CF1 albino mouse assessed as inhibition of subcutaneous pentylenetetrazole-induced electrical stimulus after 4 hrs; format: functional; how it was run: as §1
Rattus norvegicus [15] = test: Anticonvulsant activity in Sprague-Dawley rat assessed as protection against seizure at 30 mg/kg, po after 0.5 hr by maximal electroshock test; format: functional; how it was run: as §3
Rattus norvegicus [16] = test: Anticonvulsant activity in Sprague-Dawley rat assessed as protection against seizure at 30 mg/kg, po after 0.25 hr by maximal electroshock test; format: functional; how it was run: as §3
Rattus norvegicus [17] = test: Anticonvulsant activity in Sprague-Dawley rat assessed as protection against seizure at 30 mg/kg, po after 2 hrs by maximal electroshock test; format: functional; how it was run: as §3
Rattus norvegicus [18] = test: Anticonvulsant activity in Sprague-Dawley rat assessed as protection against seizure at 30 mg/kg, po after 1 hr by maximal electroshock test; format: functional; how it was run: as §3
Rattus norvegicus [19] = test: Anticonvulsant activity in Sprague-Dawley rat assessed as protection against seizure at 50 mg/kg, po after 0.5 hr by subcutaneous pentylenetetrazole test; format: functional
How it was run: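 Male Sprague–Dawley rats dosed orally at 50 mg/kg as a 0.5% methylcellulose/water suspension, four animals per time point. Convulsant given subcutaneously at 0.25, 0.5, 1, 2 and 4 h after dosing; rotorod motor impairment assessed in parallel. Read-out: number of rats of four protected.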

Structure (SMILES)	Activity (Mus musculus [1])	Activity (Mus musculus [2])	Activity (Mus musculus [3])	Activity (Mus musculus [4])	Activity (Mus musculus [5])	Activity (Mus musculus [6])	log K [7]	Activity (Mus musculus [8]) [mg/kg]	Activity (Mus musculus [9]) [mg/kg]	Activity (Mus musculus [10]) [mg/kg]	Activity (Mus musculus [11]) [mg/kg]	Activity (Mus musculus [12]) [mg/kg]	Activity (Rattus norvegicus [13])	Activity (Mus musculus [14]) [mg/kg]	Activity (Rattus norvegicus [15])	Activity (Rattus norvegicus [16])	Activity (Rattus norvegicus [17])	Activity (Rattus norvegicus [18])	Activity (Rattus norvegicus [19])
CNN1C(=O)CC(C)(C)C1=O	inactive	Not Active	inactive	inactive	inactive	Not Active	–	–	–	–	–	–	–	–	–	–	–	–	–
CCCCC1(C)CC(=O)N(Nc2ccc(Cl)cc2Cl)C1=O (stereo not given)	–	–	inactive	inactive	–	Not Active	2.896	100	100	100	–	–	–	–	–	–	–	–	–
CCCCC1(C)CC(=O)N(Nc2ccccc2Cl)C1=O (stereo not given)	–	–	inactive	inactive	–	Not Active	2.566	300	300	300	–	–	–	–	–	–	–	–	–
O=C1C2CCCCC2C(=O)N1Nc1cccc(Cl)c1 (stereo not given)	–	–	inactive	inactive	inactive	Not Active	2.173	300	300	–	–	–	–	–	–	–	–	–	–
CCCC1(C)CC(=O)N(Nc2ccc(Br)cc2)C1=O (stereo not given)	–	–	–	–	–	–	2.403	300	300	100	300	300	inactive	–	–	–	–	–	–
CCC1(C)CC(=O)N(Nc2ccc(C)cc2)C1=O (stereo not given)	–	–	inactive	inactive	–	Not Active	1.928	300	300	300	–	–	–	–	–	–	–	–	–
CCCC1(C)CC(=O)N(Nc2ccc(Cl)cc2)C1=O (stereo not given)	–	–	–	–	–	–	2.445	100	100	100	300	300	inactive	–	–	–	–	–	–
CC1(C)CC(=O)N(Nc2ccc(Cl)cc2)C1=O	–	–	–	–	–	–	2.08	100	300	100	300	300	–	300	–	–	–	–	–
CCC1(C)CC(=O)N(Nc2ccccc2Cl)C1=O (stereo not given)	inactive	–	inactive	inactive	–	Not Active	2.029	–	300	300	–	–	–	–	–	–	–	–	–
CCC1(C)CC(=O)N(Nc2ccc(Br)cc2)C1=O (stereo not given)	–	–	–	inactive	–	Not Active	2.024	300	300	300	–	–	25%	100	50%	75%	50%	50%	–
CCC1(CC)CC(=O)N(Nc2ccc(C)cc2)C1=O	inactive	–	inactive	inactive	–	Not Active	1.999	–	100	300	–	–	–	–	–	–	–	–	–
CCC1(C)CC(=O)N(Nc2ccccc2C)C1=O (stereo not given)	inactive	–	inactive	inactive	–	–	1.864	–	100	300	100	–	–	–	–	–	–	–	–
CC1(C)CC(=O)N(Nc2ccccc2Cl)C1=O	–	–	inactive	inactive	–	Not Active	1.876	300	30	100	–	–	–	–	–	–	–	–	–
CCC1(C)CC(=O)N(Nc2cccc(Cl)c2)C1=O (stereo not given)	–	–	–	–	–	–	2.183	–	300	300	–	–	inactive	–	–	–	inactive	inactive	inactive
O=C1C2CCCCC2C(=O)N1Nc1ccc(Cl)cc1 (stereo not given)	–	Not Active	inactive	inactive	inactive	Not Active	2.224	100	–	–	–	–	–	–	–	–	–	–	–
Cc1ccc(NN2C(=O)CC(C)(C)C2=O)cc1	–	–	inactive	inactive	–	Not Active	1.642	300	100	300	–	–	–	–	–	–	–	–	–
CCC1(CC)CC(=O)N(Nc2ccc(Br)cc2)C1=O	inactive	Not Active	inactive	inactive	inactive	Not Active	2.221	–	–	–	–	–	–	–	–	–	–	–	–
O=C1C2CCCCC2C(=O)N1Nc1ccc(Cl)cc1Cl (stereo not given)	inactive	–	inactive	–	–	–	2.425	–	300	–	300	100	–	–	–	–	–	–	–
CCC1(CC)CC(=O)N(Nc2ccccc2Cl)C1=O	–	–	inactive	inactive	inactive	Not Active	2.244	300	100	–	–	–	–	–	–	–	–	–	–
CCC1(C)CC(=O)N(Nc2ccccc2)C1=O (stereo not given)	–	–	–	–	–	–	1.695	300	100	300	–	–	inactive	–	–	–	inactive	–	inactive
CCC1(CC)CC(=O)N(Nc2ccccc2)C1=O	inactive	–	inactive	inactive	inactive	Not Active	1.826	–	300	–	–	–	–	–	–	–	–	–	–
O=C1C2CCCCC2C(=O)N1Nc1ccccc1Cl (stereo not given)	inactive	Not Active	inactive	inactive	inactive	Not Active	2.162	–	–	–	–	–	–	–	–	–	–	–	–
CCCC1(C)CC(=O)N(Nc2cccc(Cl)c2)C1=O (stereo not given)	–	–	inactive	inactive	–	Not Active	2.401	300	100	300	–	–	–	–	–	–	–	–	–
CCCC1(C)CC(=O)N(Nc2ccccc2Cl)C1=O (stereo not given)	–	–	inactive	inactive	–	Not Active	2.364	300	300	300	–	–	–	–	–	–	–	–	–
CC1(C)CC(=O)N(Nc2ccc(Cl)cc2Cl)C1=O	–	–	–	–	–	–	2.179	100	100	–	–	100	inactive	–	inactive	–	–	–	inactive
CCC1(C)CC(=O)N(Nc2ccc(Cl)cc2)C1=O (stereo not given)	–	–	inactive	inactive	–	–	2.201	300	100	100	300	–	25%	–	–	inactive	–	25%	–
CCCCC1(C)CC(=O)N(Nc2ccc(Cl)cc2)C1=O (stereo not given)	inactive	–	inactive	inactive	inactive	Not Active	2.638	–	300	–	–	–	–	–	–	–	–	–	–
